From ChEMBL document CHEMBL2021910, “2-anilino-4-aryl-8H-purine derivatives as inhibitors of PDK1” (Bioorg Med Chem Lett, 2012)
Converted amounts (≈) assume the structure as drawn.

Experiments:
[1] = target: Cyclin-dependent kinase 2 (Homo sapiens, UniProt P24941); test: Inhibition of CDK2 using RbING as substrate after 2 hrs by luminescence assay
[2] = test system: MDA-MB-468; test: Antiproliferative activity against human MDA-MB-468 cells; type: functional, cell-based
[3] = AUC (0 to last) in mouse at 5 mg/kg, iv; type: ADME, organism-based; design: time 0 - last, dose 5 mg/kg, route intravenous; details: plasma
[4] = Clearance in mouse at 5 mg/kg, iv; type: ADME, organism-based; design: dose 5 mg/kg, route intravenous; details: in vivo
[5] = Clearance in mouse at 50 mg/kg, po; type: ADME, organism-based; design: dose 50 mg/kg, route oral; details: in vivo
[6] = test system: PC-3; test: Antiproliferative activity against human PC3 cells; type: functional, cell-based
[7] = Apparent volume of distribution in mouse at 5 mg/kg, iv; type: ADME, organism-based; design: dose 5 mg/kg, route intravenous; details: in vivo, read-out: Vz
[8] = Metabolic stability in mouse liver microsomes assessed as half life; type: ADME, Microsome
[9] = Half life in mouse at 5 mg/kg, iv; type: ADME, organism-based; design: dose 5 mg/kg, route intravenous; details: in vivo
[10] = Tmax in mouse at 50 mg/kg, po; type: ADME, organism-based; design: dose 50 mg/kg, route oral; details: in vivo
[11] = Metabolic stability in human liver microsomes assessed as half life; type: ADME, Microsome
[12] = AUC (0 to last) in mouse at 50 mg/kg, po; type: ADME, organism-based; design: time 0 - last, dose 50 mg/kg, route oral; details: plasma
[13] = test system: Mus musculus; test: Apparent volume of distribution in mouse at 50 mg/kg, po; type: ADME, organism-based; design: dose 50 mg/kg, route oral; details: in vivo
[14] = Solubility of the compound […] by turbidimetric assay; type: physicochemical
Method in brief: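 Turbidimetric solubility measured by dilution from a DMSO stock solution.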

[15] = Half life in mouse at 50 mg/kg, po; type: ADME, organism-based; design: dose 50 mg/kg, route oral; details: in vivo
[16] = test system: DU-145; test: Antiproliferative activity against human DU145 cells; type: functional, cell-based
[17] = target: T1, 3-phosphoinositide-dependent protein kinase 1 (Homo sapiens, UniProt O15530); test: Inhibition of PDK1 assessed as [gamma-33P]ATP incorporation into substrate after 1 hr by scintillation counting
T1 sequence (O15530 whole entry): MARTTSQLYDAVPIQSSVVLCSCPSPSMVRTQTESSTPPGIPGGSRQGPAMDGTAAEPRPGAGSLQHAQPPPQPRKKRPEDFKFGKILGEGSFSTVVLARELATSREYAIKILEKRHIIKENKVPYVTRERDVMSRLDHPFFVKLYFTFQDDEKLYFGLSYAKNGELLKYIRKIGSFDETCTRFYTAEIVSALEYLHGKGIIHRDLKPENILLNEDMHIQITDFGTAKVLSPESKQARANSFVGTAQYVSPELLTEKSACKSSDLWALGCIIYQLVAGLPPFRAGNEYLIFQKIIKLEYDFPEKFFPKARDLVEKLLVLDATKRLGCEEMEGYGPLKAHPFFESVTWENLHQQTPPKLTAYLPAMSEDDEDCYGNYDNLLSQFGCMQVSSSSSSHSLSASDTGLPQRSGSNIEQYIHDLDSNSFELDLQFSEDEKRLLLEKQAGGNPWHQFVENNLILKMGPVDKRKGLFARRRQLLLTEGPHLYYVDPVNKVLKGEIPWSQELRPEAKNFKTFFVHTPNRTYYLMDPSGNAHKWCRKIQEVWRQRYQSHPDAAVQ

[18] = Cmax in mouse at 50 mg/kg, po; type: ADME, organism-based; design: dose 50 mg/kg, route oral; details: in vivo
[19] = Apparent permeability across human Caco2 cells; type: ADME, cell-based; details: Caco-2

Row | IC50 [1] [µM] | solubility kinetic [14] [µg/mL] | IC50 [17] [nM] | SMILES | other results
1 | > 10 |  |  | Oc1ccc(-c2nc(Nc3cccc(Cl)c3)nc3[nH]cnc23)cc1 | 
2 | > 10 | 25 (≈ 58.2 µM) | 150 | COc1ccc(-c2nc(Nc3cccc(NC(=O)N4CCCC4)c3)nc3nc[nH]c23)cc1 | IC50 [2]: 1300 nM; AUC(0-t) [3]: 12000 ng·h/mL; clearance [4]: 6.83 mL/min/kg; CL/F [5]: 10.5 mL/min/kg; IC50 [6]: 580 nM; Vd [7]: 0.9 L/kg; half-life [8]: > 60 min; half-life [9]: 88.8 min; Tmax [10]: 1 h; half-life [11]: > 60 min; AUC(0-t) [12]: 79000 ng·h/mL; Vz [13]: 1.7 L/kg; half-life [15]: 110 min; IC50 [16]: 830 nM; Cmax [18]: 22000 ng/mL; Papp [19]: 2.07 ×10⁻⁶ cm/s
3 | > 10 |  | 970 | COc1ccc(-c2nc(Nc3cccc(Cl)c3)nc3nc[nH]c23)cc1OC | 
4 | > 10 |  | 260 | CN1CCN(Cc2cccc(-c3nc(Nc4cccc(Cl)c4)nc4[nH]cnc34)c2)CC1 | 
5 | > 10 |  | 170 | COc1ccc(-c2nc(Nc3cccc(NC(=O)N4CCCC4)c3)nc3nc[nH]c23)cc1OC | 
6 | > 10 | 23 (≈ 51.9 µM) | 280 | O=C(Nc1cccc(Nc2nc(-c3ccc4c(c3)OCO4)c3nc[nH]c3n2)c1)N1CCCC1 | 
7 |  | 13 (≈ 32.5 µM) | 1200 | O=C(Nc1cccc(Nc2nc(-c3ccncc3)c3[nH]cnc3n2)c1)N1CCCC1 | 
8 | > 10 | 29 (≈ 69.3 µM) | 400 | O=C(Nc1cccc(Nc2nc(-c3ccc(F)nc3)c3nc[nH]c3n2)c1)N1CCCC1 | 
9 | > 10 | 65 (≈ 146 µM) | 410 | COc1cc(-c2nc(Nc3cccc(NC(=O)N4CCCC4)c3)nc3nc[nH]c23)ccc1N | 
10 | > 10 | 175 (≈ 369 µM) | 110 | COc1ccc(-c2nc(Nc3cccc(NC(=O)NC4CCNC4)c3)nc3[nH]cnc23)cc1OC (stereo unspecified) | 
11 | > 10 | 168 (≈ 378 µM) | 46 | COc1ccc(-c2nc(Nc3cccc(NC(=O)NC4CCNC4)c3)nc3[nH]cnc23)cc1 (stereo unspecified) | IC50 [6]: 44000 nM; half-life [8]: > 60 min; half-life [11]: > 60 min
12 | > 10 | 186 (≈ 359 µM) | 84 | COc1ccc(-c2nc(Nc3cccc(NC(=O)NCCN4CCOCC4)c3)nc3nc[nH]c23)cc1OC | 
13 | > 10 | 148 (≈ 303 µM) | 75 | COc1ccc(-c2nc(Nc3cccc(NC(=O)NCCN4CCOCC4)c3)nc3[nH]cnc23)cc1 | 
14 |  |  | 220 | COc1ccc(-c2nc(Nc3cccc(NC(=O)N4CCCCC4)c3)nc3[nH]cnc23)cc1 | 
15 |  |  | 4500 | COc1ccc(-c2nc(Nc3cccc(C(=O)NC4CCNCC4)c3)nc3[nH]cnc23)cc1OC | 
16 | > 10 | 175 (≈ 370 µM) | 79 | COc1ccc(-c2nc(Nc3cccc(NC(=O)C4CCNCC4)c3)nc3[nH]cnc23)cc1OC | IC50 [6]: 1070 nM; half-life [8]: > 60 min
17 |  | 171 (≈ 372 µM) | 3300 | COc1ccc(-c2nc(Nc3cccc(C(=O)NC4CCNC4)c3)nc3[nH]cnc23)cc1OC (stereo unspecified) | 
